Test results from ChEMBL document CHEMBL4219255, “Targeting Transient Receptor Potential Vanilloid 1 (TRPV1) Channel Softly: The Discovery of Passerini Adducts as a Topical Treatment for Inflammatory Skin Disorders” (J Med Chem, 2018).
Active and inactive are the calls of the source. The rule behind the calls is not given here.

What was measured:
[1] = target: Transient receptor potential cation channel subfamily V member 1 (Homo sapiens, UniProt Q8NER1); assay: Antagonist activity at TRPV1 (unknown origin) expressed in human SH-SY5Y cells assessed as inhibition of capsaicin-induced calcium influx at 1 uM after 25 mins by Fluo-4 NW dye-based fluorescence assay relative to capsaicin; type: cell-based
[2] = Drug metabolism in human HaCaT cells assessed as residual substrate levels at 25 uM up to 240 mins by HPLC-UV analysis; type: ADME, cell-based; settings: read-out: Stability
[3] = Drug metabolism in human liver S9 fraction assessed as residual substrate levels at 50 uM up to 60 mins by HPLC-UV analysis; type: ADME, subcellular; settings: read-out: Stability
[4] = Drug metabolism in human keratinocytes assessed as residual substrate levels at 50 uM up to 120 mins by HPLC-UV analysis; type: ADME, cell-based, Keratinocyte; settings: read-out: Stability
[5] = target: T1, Liver carboxylesterase 1 (Homo sapiens, UniProt P23141); assay: Drug metabolism assessed as recombinant human CE1-mediated compound hydrolysis by measuring rate constant at 50 uM up to 30 mins by LC-UV analysis; type: ADME; settings: 0.5 h
T1 sequence (P23141 whole entry): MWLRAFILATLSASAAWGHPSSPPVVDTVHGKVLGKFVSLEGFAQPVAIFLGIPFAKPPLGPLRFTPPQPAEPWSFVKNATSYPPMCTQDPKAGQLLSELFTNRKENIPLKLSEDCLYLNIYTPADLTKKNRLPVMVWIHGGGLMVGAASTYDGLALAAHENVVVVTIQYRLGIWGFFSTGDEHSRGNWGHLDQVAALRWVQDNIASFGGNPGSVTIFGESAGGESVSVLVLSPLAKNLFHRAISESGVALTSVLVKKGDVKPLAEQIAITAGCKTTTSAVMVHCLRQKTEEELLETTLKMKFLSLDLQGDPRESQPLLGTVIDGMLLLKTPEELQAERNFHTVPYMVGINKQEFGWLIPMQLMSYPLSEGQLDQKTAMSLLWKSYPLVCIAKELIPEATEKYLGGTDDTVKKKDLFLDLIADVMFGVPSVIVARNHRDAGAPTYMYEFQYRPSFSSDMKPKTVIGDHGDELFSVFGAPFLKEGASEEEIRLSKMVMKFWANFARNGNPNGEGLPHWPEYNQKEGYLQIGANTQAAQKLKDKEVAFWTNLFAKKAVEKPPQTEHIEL
Outline: (§1)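 Recombinant human carboxylesterase isoforms 1 and 2 were each incubated with the test ester. Hydrolysis was followed by HPLC-UV, tracking the disappearance of the substrate over incubation time relative to the initial amount. Chromatograms were also checked for peaks of the expected hydrolysis metabolites.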

[6] = target: T2, Cocaine esterase (Homo sapiens, UniProt O00748); assay: Drug metabolism assessed as recombinant human CE2-mediated compound hydrolysis by measuring rate constant at 50 uM up to 30 mins by LC-UV analysis; type: ADME; settings: 0.5 h; outline: as §1
T2 sequence (O00748 whole entry): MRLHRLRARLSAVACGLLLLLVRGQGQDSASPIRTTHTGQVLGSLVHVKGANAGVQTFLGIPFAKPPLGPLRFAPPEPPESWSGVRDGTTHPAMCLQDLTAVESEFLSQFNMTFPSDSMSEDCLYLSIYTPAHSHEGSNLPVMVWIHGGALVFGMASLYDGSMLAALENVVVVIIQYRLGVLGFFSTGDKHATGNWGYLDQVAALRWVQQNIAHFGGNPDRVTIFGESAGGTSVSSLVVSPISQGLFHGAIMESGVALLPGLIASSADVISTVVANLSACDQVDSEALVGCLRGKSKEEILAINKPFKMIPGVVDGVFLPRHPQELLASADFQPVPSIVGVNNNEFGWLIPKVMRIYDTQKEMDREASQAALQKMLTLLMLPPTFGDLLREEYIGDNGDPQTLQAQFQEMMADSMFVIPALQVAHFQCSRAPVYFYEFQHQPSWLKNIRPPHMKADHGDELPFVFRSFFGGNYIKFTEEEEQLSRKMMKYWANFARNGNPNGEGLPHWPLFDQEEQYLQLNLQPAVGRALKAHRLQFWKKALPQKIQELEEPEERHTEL

[7] = target: T3, Liver carboxylesterase 1 (CE1) (Homo sapiens, UniProt P23141); assay: Drug metabolism assessed as recombinant human CE1-mediated compound hydrolysis by measuring compound half life at 50 uM up to 30 mins by LC-UV analysis; type: ADME; outline: as §1
T3 sequence (P23141 whole entry): T1 sequence (P23141 whole entry)

[8] = target: T4, Cocaine esterase (CE2) (Homo sapiens, UniProt O00748); assay: Drug metabolism assessed as recombinant human CE2-mediated compound hydrolysis by measuring compound half life at 50 uM up to 30 mins by LC-UV analysis; type: ADME; outline: as §1
T4 sequence (O00748 whole entry): T2 sequence (O00748 whole entry)

[9] = target: Transient receptor potential cation channel subfamily V member 1 (Rattus norvegicus) (UniProt O35433); assay: Inhibition of TRPV1 in Wistar rat neonatal dorsal root ganglia assessed as reduction in capsaicin-induced neuronal excitability by microelectrode array analysis
[10] = system: Mus musculus; assay: Analgesic activity in CFA-induced thermal hyperalgesia C57BL/6 mouse model assessed as reduction in latency time required to elicit paw withdrawal in response to radiant heat applied to the plantar surface of a hind paw administered as intraplantar injection treated at 24 hrs post CFA injection measured every 30 mins up to 120 mins post dose; type: functional, organism-based
[11] = system: Mus musculus; assay: (§2) Analgesic activity in CFA-induced thermal hyperalgesia C57BL/6 mouse model assessed as reduction in latency time required to elicit paw withdrawal in response to radiant heat applied to the plantar surface of a hind paw at 10 to 100 ug administered as intraplantar injection treated at 24 hrs post CFA injection measured at 30 mins post dose; type: functional, organism-based
[12] = system: Mus musculus; assay: as §2, with “60” for “30”; type: functional, organism-based
[13] = system: Mus musculus; assay: Analgesic activity in CFA-induced thermal hyperalgesia C57BL/6 mouse model assessed as reduction in CFA-induced ipsilateral paw withdrawal latency at 3 mg/kg, iv treated at 24 hrs post CFA injection measured at 60 to 90 mins post dose; type: functional, organism-based
[14] = system: Mus musculus; assay: Analgesic activity in CFA-induced thermal hyperalgesia C57BL/6 mouse model assessed as reduction in CFA-induced ipsilateral paw withdrawal latency at 10 mg/kg, iv treated at 24 hrs post CFA injection measured at 60 mins post dose; type: functional, organism-based
[15] = system: Mus musculus; assay: Antipruritic activity in C57BL/6 mouse histaminergic pruritus model assessed as reduction in licking behavior at 100 ug administered as intraplantar injection pretreated for 30 mins followed by histamine addition measured 10 to 20 mins post histamine instillation; type: functional, organism-based
[16] = system: Mus musculus; assay: Antipruritic activity in C57BL/6 mouse non-histaminergic pruritus model assessed as reduction in chloroquine-induced licking behavior at 100 ug administered as intraplantar injection pretreated for 30 mins followed by chloroquine addition measured 10 to 20 mins post chloroquine instillation; type: functional, organism-based
[17] = system: Mus musculus; assay: Toxicity in C57BL/6 mouse assessed as change in body temperature at 10 mg/kg, iv after 120 mins; type: organism-based; settings: in vivo, 2 h
[18] = Drug metabolism in human liver microsomes assessed as sulfate conjugate formation at 50 uM in presence of UDPGA after 60 mins by LC-ESI-MS analysis; type: ADME, microsome; settings: 1 h
[19] = Drug metabolism in human liver cytosol assessed as glucuronide metabolite formation at 50 uM in presence of UDPGA after 60 mins by LC-ESI-MS analysis; type: ADME, subcellular; settings: 1 h
[20] = Drug metabolism in human liver cytosol assessed as sulfate conjugate formation at 50 uM in presence of UDPGA after 60 mins by LC-ESI-MS analysis; type: ADME, subcellular; settings: 1 h

Transient receptor potential cation channel subfamily V member 1 (Rattus norvegicus), sequence (O35433 whole entry): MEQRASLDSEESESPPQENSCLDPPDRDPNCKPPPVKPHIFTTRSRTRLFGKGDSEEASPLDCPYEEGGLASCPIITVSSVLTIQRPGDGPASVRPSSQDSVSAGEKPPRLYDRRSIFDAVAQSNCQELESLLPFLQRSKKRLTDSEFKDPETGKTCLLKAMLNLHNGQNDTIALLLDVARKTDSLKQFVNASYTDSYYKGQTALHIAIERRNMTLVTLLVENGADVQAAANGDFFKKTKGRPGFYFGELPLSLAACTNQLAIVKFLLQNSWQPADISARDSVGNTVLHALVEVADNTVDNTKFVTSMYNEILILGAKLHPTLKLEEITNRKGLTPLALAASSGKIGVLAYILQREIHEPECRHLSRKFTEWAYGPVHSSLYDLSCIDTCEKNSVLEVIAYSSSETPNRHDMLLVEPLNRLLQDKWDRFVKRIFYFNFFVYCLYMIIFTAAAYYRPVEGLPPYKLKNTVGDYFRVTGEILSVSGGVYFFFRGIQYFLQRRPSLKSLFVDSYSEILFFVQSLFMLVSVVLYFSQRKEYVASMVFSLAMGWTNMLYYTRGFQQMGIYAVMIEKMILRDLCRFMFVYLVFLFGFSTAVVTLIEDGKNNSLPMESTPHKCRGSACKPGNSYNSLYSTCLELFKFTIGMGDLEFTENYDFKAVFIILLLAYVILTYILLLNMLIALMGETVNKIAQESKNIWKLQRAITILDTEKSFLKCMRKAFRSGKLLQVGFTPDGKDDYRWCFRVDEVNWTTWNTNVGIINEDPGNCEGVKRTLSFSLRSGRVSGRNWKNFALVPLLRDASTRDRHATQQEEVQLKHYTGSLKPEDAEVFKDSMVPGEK
Transient receptor potential cation channel subfamily V member 1, sequence (Q8NER1 whole entry): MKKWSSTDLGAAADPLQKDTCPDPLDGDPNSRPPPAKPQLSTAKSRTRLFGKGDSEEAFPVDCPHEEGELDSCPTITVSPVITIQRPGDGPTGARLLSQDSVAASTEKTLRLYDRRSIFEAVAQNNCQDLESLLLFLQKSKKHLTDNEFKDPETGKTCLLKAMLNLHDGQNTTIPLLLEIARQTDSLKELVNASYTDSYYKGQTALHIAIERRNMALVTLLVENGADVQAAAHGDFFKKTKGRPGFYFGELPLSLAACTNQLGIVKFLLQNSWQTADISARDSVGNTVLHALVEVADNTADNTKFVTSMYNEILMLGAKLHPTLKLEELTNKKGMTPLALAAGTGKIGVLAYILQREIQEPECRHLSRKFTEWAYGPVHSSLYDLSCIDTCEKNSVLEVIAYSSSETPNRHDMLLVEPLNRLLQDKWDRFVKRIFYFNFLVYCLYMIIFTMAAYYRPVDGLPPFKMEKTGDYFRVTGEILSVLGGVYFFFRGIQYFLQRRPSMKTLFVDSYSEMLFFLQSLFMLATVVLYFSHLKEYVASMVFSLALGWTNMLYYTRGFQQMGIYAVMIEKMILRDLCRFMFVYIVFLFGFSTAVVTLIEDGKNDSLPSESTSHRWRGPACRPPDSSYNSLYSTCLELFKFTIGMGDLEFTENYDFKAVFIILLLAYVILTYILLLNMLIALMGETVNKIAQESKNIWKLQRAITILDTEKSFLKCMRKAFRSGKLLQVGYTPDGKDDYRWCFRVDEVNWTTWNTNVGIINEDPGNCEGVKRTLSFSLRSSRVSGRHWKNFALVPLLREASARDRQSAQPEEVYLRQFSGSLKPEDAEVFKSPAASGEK

inhibition [1]: 59.8%
remaining at 4 h, 25 µM [2]: 98.6%
remaining at 1 h, 50 µM [3]: 0%
remaining at 2 h, 50 µM [4]: 22.6%
K [5]: 0.0255 min⁻¹
K [6]: 0.0555 min⁻¹
half-life at 50 µM [7]: 27.2 min
half-life at 50 µM [8]: 12.5 min
inhibition [9]: Dose-dependent effect
Drug metabolism [18]: Metabolite_Notdetected
Drug metabolism [19]: Metabolite_Notdetected
Drug metabolism [20]: Metabolite_Notdetected
SMILES: CCCCCCCCCCCC(=O)OCC(=O)NCc1cc(OC)c(O)cc1I
Activity [10]: Dose-dependent effect
Activity [11]: Active
Activity [12]: Active
Activity [13]: Active
Activity [14]: Active
Activity [15]: Active
Activity [16]: Active
Activity [17]: Non-Toxic
